Measurements taken from ChEMBL document CHEMBL1141044, “Synthesis and antipicornavirus activity of (R)- and (S)-1-[5-(4'-chlorobiphenyl-4-yloxy)-3-methylpentyl]-3-pyridin-4-yl-imidazolidin-2-one” (Bioorg Med Chem Lett, 2005).

Assays:
Enterovirus A71 [1] = experiment: Inhibitory activity against Human enterovirus 71 strain 4643 using plaque reduction assay; type: functional, organism-based; conditions: Enterovirus A
How it was run: (§1)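 EV71 strain 4643 titrated by plaque reduction in human rhabdomyosarcoma (RD) cells. Values are means of triplicate wells, and each experiment was run at least twice.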

[2] = Cytotoxicity against Human rhabdomyosarcoma cells using plaque reduction assay; type: functional
How it was run: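 Cytotoxicity was measured in human rhabdomyosarcoma (RD) cells. Values are means of triplicate wells from experiments done at least twice.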

Enterovirus A71 [3] = experiment: Inhibitory activity against human enterovirus 71 strain 4643 using plaque reduction assay; type: functional, organism-based; conditions: Enterovirus A; how it was run: as §1
Enterovirus A71 [4] = experiment: Inhibitory activity against Human Enterovirus 71 (1743) B using plaque reduction assay; type: functional, organism-based; conditions: Enterovirus A
How it was run: (§2)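 Panel screen by plaque reduction against representative human enteroviruses and rhinoviruses. Each value is a mean of triplicate wells, with all experiments performed at least twice.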

Enterovirus A71 [5] = experiment: Inhibitory activity against Human Enterovirus 71 (2086) C using plaque reduction assay; type: functional, organism-based; conditions: Enterovirus A; how it was run: as §2
Enterovirus A71 [6] = experiment: Inhibitory activity against Human Enterovirus 71 (2231) C using plaque reduction assay; type: functional, organism-based; conditions: Enterovirus A; how it was run: as §2
Enterovirus A71 [7] = experiment: Inhibitory activity against Human Enterovirus 71 (4643) C using plaque reduction assay; type: functional, organism-based; conditions: Enterovirus A; how it was run: as §2
Enterovirus A71 [8] = experiment: Inhibitory activity against Human Enterovirus 71 (BrCr) A using plaque reduction assay; type: functional, organism-based; how it was run: as §2
rhinovirus A2 = experiment: Inhibitory activity against Human rhinovirus 2 using plaque reduction assay; type: functional, organism-based, Human rhinovirus sp.; conditions: Rhinovirus A; how it was run: as §2
rhinovirus B14 = experiment: Inhibitory activity against Human rhinovirus 14 using plaque reduction assay; type: functional, organism-based, Human rhinovirus sp.; conditions: Rhinovirus B; how it was run: as §2
Echovirus = experiment: Inhibitory activity against Echovirus 29 using plaque reduction assay; type: functional, organism-based; how it was run: as §2
Coxsackievirus [9] = experiment: Inhibitory activity against Coxsackievirus A9 using plaque reduction assay; type: functional, organism-based; how it was run: as §2
Coxsackievirus [10] = experiment: Inhibitory activity against Coxsackievirus B1 using plaque reduction assay; type: functional, organism-based; how it was run: as §2
Coxsackievirus [11] = experiment: Inhibitory activity against Coxsackievirus B2 using plaque reduction assay; type: functional, organism-based; how it was run: as §2
Coxsackievirus [12] = experiment: Inhibitory activity against Coxsackievirus B3 using plaque reduction assay; type: functional, organism-based; how it was run: as §2
Coxsackievirus [13] = experiment: Inhibitory activity against Coxsackievirus B4 using plaque reduction assay; type: functional, organism-based; how it was run: as §2
Coxsackievirus [14] = experiment: Inhibitory activity against Coxsackievirus B5 using plaque reduction assay; type: functional, organism-based; how it was run: as §2
Coxsackievirus [15] = experiment: Inhibitory activity against Coxsackievirus B6 using plaque reduction assay; type: functional, organism-based; how it was run: as §2
Coxsackievirus [16] = experiment: Inhibitory activity against Coxsackievirus A16 using plaque reduction assay; type: functional, organism-based; how it was run: as §2
Coxsackievirus [17] = experiment: Inhibitory activity against Coxsackievirus A24 using plaque reduction assay; type: functional, organism-based; how it was run: as §2
Enterovirus D68 = experiment: Inhibitory activity against Human Enterovirus 68 using plaque reduction assay; conditions: Enterovirus D
Enterovirus = experiment: Inhibitory activity against Enterovirus 68 using plaque reduction assay; type: functional, organism-based; how it was run: as §2
Coxsackievirus [18] = experiment: Inhibitory activity against Coxsackievirus A10 using plaque reduction assay; type: functional, organism-based; how it was run: as §2
Enterovirus A71 [19] = experiment: Inhibitory activity against human Enterovirus 71 (1743) B using plaque reduction assay; type: functional, organism-based; conditions: Enterovirus A; how it was run: as §2
Enterovirus A71 [20] = experiment: Inhibitory activity against human Enterovirus 71 (2086) C using plaque reduction assay; type: functional, organism-based; conditions: Enterovirus A; how it was run: as §2
Enterovirus A71 [21] = experiment: Inhibitory activity against human Enterovirus 71 (2231) C using plaque reduction assay; type: functional, organism-based; conditions: Enterovirus A; how it was run: as §2
Enterovirus A71 [22] = experiment: Inhibitory activity against human Enterovirus 71 (4643) C using plaque reduction assay; type: functional, organism-based; conditions: Enterovirus A; how it was run: as §2
Enterovirus A71 [23] = experiment: Inhibitory activity against human Enterovirus 71 (BrCr) A using plaque reduction assay; type: functional, organism-based; how it was run: as §2

IC50 (Enterovirus A71 [1]) [µM] | IC50 (Enterovirus A71 [4]) [µM] | IC50 (Enterovirus A71 [5]) [µM] | IC50 (Enterovirus A71 [6]) [µM] | IC50 (Enterovirus A71 [7]) [µM] | IC50 (Enterovirus A71 [8]) [µM] | IC50 (rhinovirus A2) [µM] | IC50 (rhinovirus B14) [µM] | IC50 (Echovirus) [µM] | IC50 (Coxsackievirus [9]) [µM] | IC50 (Coxsackievirus [10]) [µM] | IC50 (Coxsackievirus [11]) [µM] | IC50 (Coxsackievirus [12]) [µM] | IC50 (Coxsackievirus [13]) [µM] | IC50 (Coxsackievirus [14]) [µM] | IC50 (Coxsackievirus [15]) [µM] | IC50 (Coxsackievirus [16]) [µM] | IC50 (Coxsackievirus [17]) [µM] | IC50 (Enterovirus) [µM] | SMILES | CC50 [2] [µM] | further results
0.04 |  |  |  |  |  |  |  |  |  |  |  |  |  |  |  |  |  |  | CC(C)(CCOc1ccc(-c2ccc(Cl)cc2)cc1)CCN1CCN(c2ccncc2)C1=O | > 25 | 
0.003 | 0.026 | 0.008 | 0.024 | 0.003 | 0.033 | > 25 | > 25 | 1.3 | 0.019 | > 25 | > 25 | > 25 | 1.25 | 4.85 | > 25 | 6.92 | > 25 |  | C[C@H](CCOc1ccc(-c2ccc(Cl)cc2)cc1)CCN1CCN(c2ccncc2)C1=O | > 25 | IC50 (Enterovirus A71 [3]): 0.003 µM; IC50 (Enterovirus D68): > 25 µM
0.033 | 0.17 | 0.049 | 0.16 | 0.033 | 0.32 | > 25 | > 25 | 1.47 | 0.15 | > 25 | > 25 | > 25 | 2.05 | 2.08 | > 25 | > 25 | > 25 | > 25 | C[C@@H](CCOc1ccc(-c2ccc(Cl)cc2)cc1)CCN1CCN(c2ccncc2)C1=O | > 25 | IC50 (Coxsackievirus [18]): > 25 µM
0.054 |  |  |  |  |  | > 25 | > 25 | 0.39 |  | > 25 | > 25 | > 25 | 1.3 |  | > 25 | > 25 |  | > 25 | O=C1N(CCCCCOc2ccc(-c3ccc(Cl)cc3)cc2)CCN1c1ccncc1 | > 25 | IC50 (Enterovirus A71 [19]): 0.092 µM; IC50 (Enterovirus A71 [20]): 0.043 µM; IC50 (Enterovirus A71 [21]): 0.092 µM; IC50 (Enterovirus A71 [22]): 0.054 µM; IC50 (Enterovirus A71 [23]): 0.13 µM; IC50 (Coxsackievirus [18]): > 25 µM
